{"source": "ChEMBL document CHEMBL1138628", "about": "“Synthesis, in vitro and computational studies of protein tyrosine phosphatase 1B inhibition of a small library of 2-arylsulfonylaminobenzothiazoles with antihyperglycemic activity” (Bioorg Med Chem, 2009)", "key": {"[1]": {"target": "T1, Tyrosine-protein phosphatase non-receptor type 1 (Homo sapiens) (UniProt P18031)", "T1 sequence (whole entry)": "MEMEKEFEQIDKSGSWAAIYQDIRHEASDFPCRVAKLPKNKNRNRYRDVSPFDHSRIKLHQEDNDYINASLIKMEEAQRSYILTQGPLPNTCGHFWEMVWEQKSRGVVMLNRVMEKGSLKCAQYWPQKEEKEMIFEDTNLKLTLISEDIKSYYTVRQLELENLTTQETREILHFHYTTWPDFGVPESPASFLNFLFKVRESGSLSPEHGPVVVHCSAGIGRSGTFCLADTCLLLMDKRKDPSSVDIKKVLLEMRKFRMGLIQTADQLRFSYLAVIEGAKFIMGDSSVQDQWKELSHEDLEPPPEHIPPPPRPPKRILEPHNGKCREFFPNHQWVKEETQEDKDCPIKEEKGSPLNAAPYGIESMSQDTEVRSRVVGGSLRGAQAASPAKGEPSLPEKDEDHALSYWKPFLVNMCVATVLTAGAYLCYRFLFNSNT", "assay": "Inhibition of human recombinant PTP1B expressed in Escherichia coli TB1 assessed as residual activity at 40 uM", "method_in_brief": "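Single-point screen at 37 °C, pH 7.0: compound at 40 µM final (from 20 mM DMSO solution) in buffer with 2 mM pNPP. Reaction started with 0.16 µg human recombinant PTP-1B in 1 ml. p-Nitrophenol read at 400 nm. Residual activity given as % of DMSO control; quadruplicate.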"}, "[2]": {"tested_on": "Rattus norvegicus", "assay": "Antihyperglycemic activity against STZ-nicotinamide-induced diabetes in overnight fasted Wistar rat assessed as decrease in glycemia at 100 mg/kg, administered intragastrically after 5 to 7 hrs by glucose oxidase method", "type": "functional", "method_in_brief": "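Male Wistar rats (200–250 g) made diabetic by i.p. nicotinamide 110 mg/kg (saline), then 15 min later i.p. streptozotocin 65 mg/kg (citrate pH 4.5), after overnight fast; hyperglycemia confirmed at 72 h. Test compounds 100 mg/kg or glibenclamide 5 mg/kg given orally as 1% Tween 80 suspension, n = 5. Caudal vein glucose (glucose oxidase glucometer) at 0, 1, 3, 5, 7 h; % variation versus 0 h.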"}, "[3]": {"target": "T1, Tyrosine-protein phosphatase non-receptor type 1 (Homo sapiens)", "assay": "Reversible inhibition of human recombinant PTP1B expressed in Escherichia coli TB1 assessed as complete recovery of residual enzyme activity at 4 deg C at 100 uM after 1 hr"}, "[4]": {"target": "T1, Tyrosine-protein phosphatase non-receptor type 1 (Homo sapiens)", "assay": "Reversible inhibition of human recombinant PTP1B expressed in Escherichia coli TB1 assessed as complete recovery of residual enzyme activity at 37 deg C at 100 uM after 1 hr"}, "[5]": {"target": "T1, Tyrosine-protein phosphatase non-receptor type 1 (Homo sapiens)", "assay": "Inhibition of human recombinant PTP1B expressed in Escherichia coli TB1-catalyzed hydrolysis of p-nitrophenyl phosphate assessed as decrease in hydrolysis rate by slow binding assay", "method_in_brief": "(§1)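 Time-course of pNPP hydrolysis by recombinant PTP-1B at several inhibitor concentrations, with p-nitrophenol release followed continuously at 400 nm. Initial rates and curve linearity examined, either without enzyme–inhibitor preincubation or after 30 min preincubation.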"}, "[6]": {"target": "T1, Tyrosine-protein phosphatase non-receptor type 1 (Homo sapiens)", "assay": "Inhibition of human recombinant PTP1B expressed in Escherichia coli TB1-catalyzed hydrolysis of p-nitrophenyl phosphate assessed as decrease in hydrolysis rate preincubated for 30 mins by slow binding assay", "method_in_brief": "as §1"}, "[7]": {"target": "T2, Tyrosine-protein phosphatase non-receptor type 1 (Homo sapiens, UniProt P18031)", "T2 sequence (P18031 whole entry)": "T1 sequence (whole entry)", "assay": "Inhibition of human recombinant PTP1B expressed in Escherichia coli TB1 assessed as residual activity", "method_in_brief": "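Tagged human PTP-1B produced in E. coli TB1 from pGEX-2T, affinity-purified, thrombin-cleaved, gel-filtered. Run at 37 °C, pH 7.0, in 0.075 M β,β-dimethylglutarate with 1 mM EDTA and 1 mM DTT, substrate 2 mM pNPP (Km). IC50 used varying inhibitor, 10 nM enzyme, KOH stop, p-nitrophenol at 400 nm. Fit of vi/vo versus concentration; quadruplicate.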"}, "[8]": {"target": "T1, Tyrosine-protein phosphatase non-receptor type 1 (Homo sapiens)", "assay": "Inhibition of human recombinant PTP1B expressed in Escherichia coli TB1-catalyzed hydrolysis of p-nitrophenyl phosphate assessed as decrease in hydrolysis rate using 25 mM pNPP as substrate", "method_in_brief": "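Rates at 37 °C, pH 7.0, with 25 mM pNPP (12.5-fold Km), with inhibitor at 2.5, 5.0, 10, 25, 50, 100 and 200 µM. Residual activity measured to test for partial inhibition; quadruplicate.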"}, "[9]": {"target": "T2, Tyrosine-protein phosphatase non-receptor type 1", "assay": "Inhibition of human recombinant PTP1B expressed in Escherichia coli TB1 by double reciprocal plot analysis", "method_in_brief": "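Initial hydrolysis rates at 37 °C, pH 7.0, across pNPP 0.5–40 mM, with several inhibitor concentrations (e.g. 0, 5, 10, 20, 30 µM). Data analysed as Lineweaver–Burk (1/v vs 1/[S]) plots to assign inhibition type; quadruplicate.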"}}, "note": "Activity calls are given as the source filed them. The calls are words filed in the database; no cut-off is given here."}
{"compound": "CC(=O)Nc1ccc(S(=O)(=O)Nc2nc3ccc([N+](=O)[O-])cc3s2)cc1", "values": [{"measurement": "Activity", "setting": "[1]", "result": "inactive"}]}
{"compound": "COc1ccc(Cl)cc1C(=O)NCCc1ccc(S(=O)(=O)NC(=O)NC2CCCCC2)cc1", "values": [{"measurement": "Activity", "setting": "[2]", "result": "Active"}]}
{"compound": "Cc1ccc2nc(NS(=O)(=O)c3ccc([N+](=O)[O-])cc3)sc2c1", "values": [{"measurement": "Activity", "setting": "[1]", "result": "Active"}, {"measurement": "Activity", "setting": "[3]", "result": "Active"}, {"measurement": "Activity", "setting": "[4]", "result": "Active"}, {"measurement": "Activity", "setting": "[5]", "result": "Active"}, {"measurement": "Activity", "setting": "[6]", "result": "Active"}, {"measurement": "IC50", "setting": "[7]", "result": 19.5, "unit": "µM"}, {"measurement": "Activity", "setting": "[8]", "result": "Active"}, {"measurement": "Ki", "setting": "[9]", "result": 7.1, "unit": "µM"}, {"measurement": "Activity", "setting": "[2]; route intragastric", "result": 27, "unit": "%"}]}
{"compound": "CCOc1ccc2nc(NS(=O)(=O)c3ccc(Cl)cc3)sc2c1", "values": [{"measurement": "Activity", "setting": "[1]", "result": "inactive"}]}
{"compound": "CCOc1ccc2nc(NS(=O)(=O)c3ccc([N+](=O)[O-])cc3)sc2c1", "values": [{"measurement": "Activity", "setting": "[1]", "result": "Active"}, {"measurement": "Activity", "setting": "[3]", "result": "Active"}, {"measurement": "Activity", "setting": "[4]", "result": "Active"}, {"measurement": "Activity", "setting": "[5]", "result": "Active"}, {"measurement": "Activity", "setting": "[6]", "result": "Active"}, {"measurement": "IC50", "setting": "[7]", "result": 40.9, "unit": "µM"}, {"measurement": "Activity", "setting": "[8]", "result": "Active"}, {"measurement": "Ki", "setting": "[9]", "result": 20.4, "unit": "µM"}]}
{"compound": "O=[N+]([O-])c1ccc(S(=O)(=O)Nc2nc3ccc(Cl)cc3s2)cc1", "values": [{"measurement": "Activity", "setting": "[1]", "result": "inactive"}]}
{"compound": "COc1ccc2nc(NS(=O)(=O)c3ccc([N+](=O)[O-])cc3)sc2c1", "values": [{"measurement": "Activity", "setting": "[1]", "result": "inactive"}]}
